# Results as given in ChEMBL document CHEMBL4024713, “Novel aryl piperazines for alleviation of 'andropause' associated prostatic disorders and depression” (Eur J Med Chem, 2017).
# The source made the active and inactive calls. The rule behind the calls is not given here.
# Key:
# Rattus norvegicus [1] = experiment: Anti-androgenic activity in citral-induced prostatic hyperplasia Sprague-Dawley rat model assessed increase in distinction between stromal and acinar compartments at 10 mg/kg, po administered once daily coadministered with citral for 21 days measured 24 hrs last post dose by hematoxyline and eosin stainig based light microscopic analysis; assay type: functional, organism-based
# In short: (§1)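 Adult male Sprague-Dawley rats (250-280 g, n = 5), citral 100 mg/kg orally once daily for 28 days. From day 8, compound or flutamide at 10 mg/kg orally once daily for the remaining 21 days. Prostate weight is expressed relative to the citral group (100%). Prostates fixed in 10% formalin; 5 μ sections stained with H&E, examined by light microscopy.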
# Rattus norvegicus [2] = experiment: Toxicity in citral-induced prostatic hyperplasia Sprague-Dawley rat model assessed as effect on testis weight at 10 mg/kg, po administered once daily coadministered with citral for 21 days measured 24 hrs last post dose; assay type: organism-based; conditions: in vivo
# Mus musculus [3] = experiment: Anti-depressant like activity in Swiss albino mouse assessed as reduction in immobility time at 20 mg/kg, po administered 60 mins prior to test measured for 5 mins by forced swim test relative to control; assay type: functional; design: scale not given: the % may be the effect or the level left
# In short: (§2)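 Male Swiss albino mice (20-25 g); compound 20 mg/kg, imipramine 60 mg/kg or fluoxetine 20 mg/kg given orally in 1% gum acacia (10 mL/kg). After 60 min: 15 min pre-swim in a water cylinder (10 cm depth, 25 ± 1 °C), then retest at 24 h. Immobility recorded for 5 min after 1 min acclimatization; N = 7-9, mean ± SEM, unpaired t-test.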
# Rattus norvegicus [4] = experiment: Toxicity in citral-induced prostatic hyperplasia Sprague-Dawley rat model assessed as effect on seminal vesicle weight at 10 mg/kg, po administered once daily coadministered with citral for 21 days measured 24 hrs last post dose; assay type: organism-based; conditions: in vivo
# Rattus norvegicus [5] = experiment: Toxicity in citral-induced prostatic hyperplasia Sprague-Dawley rat model assessed as effect on epididymis weight at 10 mg/kg, po administered once daily coadministered with citral for 21 days measured 24 hrs last post dose; assay type: organism-based; conditions: in vivo
# DU-145 = experiment: Cytotoxicity against human DU145 cells after 24 hrs by MTT assay; assay type: functional, cell-based; conditions: DU-145, 24 h
# PC-3 = experiment: Cytotoxicity against human PC3 cells after 24 hrs by MTT assay; assay type: functional, cell-based; conditions: PC-3, 24 h
# Rattus norvegicus [6] = experiment: Anti-androgenic activity in citral-induced prostatic hyperplasia Sprague-Dawley rat model assessed as prostate weight at 10 mg/kg, po administered once daily coadministered with citral for 21 days measured 24 hrs last post dose (reference value: 100%); assay type: functional; in short: as §1
# LNCaP = experiment: Cytotoxicity against human LNCAP cells after 24 hrs by MTT assay; assay type: functional, cell-based
# [7] = biological target: T1, Alpha-1A adrenergic receptor (Homo sapiens) (UniProt P35348); experiment: Antagonist activity at recombinant human alpha1a adrenergic receptor expressed in human Chem1 cell membrane assessed as reduction in ephinephrine-induced calcium mobilization at 1 uM by fluoforte dye based fluorescence assay relative to ephinephrine; assay type: functional
# T1 sequence (whole entry): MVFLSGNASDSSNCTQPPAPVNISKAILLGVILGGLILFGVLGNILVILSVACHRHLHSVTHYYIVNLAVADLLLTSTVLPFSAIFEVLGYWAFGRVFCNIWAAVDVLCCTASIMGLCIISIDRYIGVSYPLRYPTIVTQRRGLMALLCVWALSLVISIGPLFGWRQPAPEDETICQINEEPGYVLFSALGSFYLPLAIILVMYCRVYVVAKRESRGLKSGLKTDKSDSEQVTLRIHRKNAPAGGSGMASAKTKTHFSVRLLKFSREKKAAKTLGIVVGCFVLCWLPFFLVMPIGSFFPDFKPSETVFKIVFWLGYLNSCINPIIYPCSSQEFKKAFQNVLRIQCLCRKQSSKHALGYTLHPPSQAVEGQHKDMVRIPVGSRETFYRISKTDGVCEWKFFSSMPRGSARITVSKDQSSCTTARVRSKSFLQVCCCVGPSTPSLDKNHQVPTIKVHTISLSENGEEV
# In short: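 α1A-adrenergic receptor-expressing Chem-1 cells, 4 x 10^4/well overnight, loaded with FluoForte calcium dye 45 min at 37 °C then 15 min at room temperature. Compounds at 1 μM; epinephrine 20 μM added at 10 s; tamsulosin 100 nM and 1 μM as reference. Fluorescence (ex 490/em 525 nm) read for 180 s as RFU.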
# [8] = biological target: T2, Androgen receptor (Homo sapiens) (UniProt P10275); experiment: Antagonist activity at AR (unknown origin) expressed in African green monkey COS7 cells at 7.5 uM after 24 hrs by dual luciferase reporter gene assay; assay type: cell-based
# T2 sequence (whole entry): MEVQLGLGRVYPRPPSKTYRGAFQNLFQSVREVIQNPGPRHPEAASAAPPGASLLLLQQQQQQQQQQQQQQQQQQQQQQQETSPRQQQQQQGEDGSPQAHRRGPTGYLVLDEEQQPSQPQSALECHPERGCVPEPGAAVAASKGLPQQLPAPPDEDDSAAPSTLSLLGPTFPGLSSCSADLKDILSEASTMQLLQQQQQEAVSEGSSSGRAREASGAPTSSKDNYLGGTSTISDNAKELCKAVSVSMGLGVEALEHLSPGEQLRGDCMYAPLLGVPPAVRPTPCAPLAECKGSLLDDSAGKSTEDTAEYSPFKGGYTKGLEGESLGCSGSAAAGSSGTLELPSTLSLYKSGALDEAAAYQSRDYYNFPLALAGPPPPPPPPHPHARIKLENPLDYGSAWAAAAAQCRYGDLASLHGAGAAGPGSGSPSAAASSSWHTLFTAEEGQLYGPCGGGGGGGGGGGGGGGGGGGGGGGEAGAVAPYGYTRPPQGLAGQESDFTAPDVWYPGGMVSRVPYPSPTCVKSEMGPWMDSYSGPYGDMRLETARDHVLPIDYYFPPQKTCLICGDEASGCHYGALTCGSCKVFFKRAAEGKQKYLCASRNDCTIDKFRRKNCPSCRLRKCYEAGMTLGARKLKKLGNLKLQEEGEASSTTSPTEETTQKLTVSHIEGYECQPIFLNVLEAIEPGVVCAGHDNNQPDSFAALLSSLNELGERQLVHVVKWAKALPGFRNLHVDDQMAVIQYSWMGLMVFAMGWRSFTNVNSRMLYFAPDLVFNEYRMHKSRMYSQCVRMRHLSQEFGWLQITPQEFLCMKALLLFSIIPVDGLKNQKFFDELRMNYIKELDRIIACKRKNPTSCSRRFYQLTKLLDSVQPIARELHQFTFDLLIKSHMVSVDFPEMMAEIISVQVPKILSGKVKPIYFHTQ
# In short: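 Cos7 cells (AR-negative) transiently transfected for 8 h with pARE-E1B-LUC reporter plus pCR3.1.AR expression vector. Then in complete medium, treated with compound at 7.5 μM for 24 h; bicalutamide 3 μM as positive control. Luciferase normalized to pRL-SV40 internal control, expressed as RLU relative to control = 100%.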
# Mus musculus [9] = experiment: Anti-depressant like activity in Swiss albino mouse assessed as reduction in immobility time at 60 mg/kg, po measured for 5 mins by tail suspension test; assay type: functional, organism-based
# In short: (§3)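 Male Swiss albino mice dosed orally in 1% gum acacia; imipramine as standard. Each mouse suspended by the tail with tape to a horizontal bar 60 cm above the table. Immobility (no limb or body movement other than respiration) recorded for 5 min after 1 min acclimatization; N = 5.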
# Mus musculus [10] = experiment: Anti-depressant like activity in Swiss albino mouse assessed as reduction in immobility time at 60 mg/kg, po administered 60 mins prior to test measured for 5 mins by forced swim test relative to control; assay type: functional; design: scale not given: the % may be the effect or the level left; in short: as §2
# Mus musculus [11] = experiment: Toxicity in Swiss albino mouse assessed as latency time to fall at 20 mg/kg, po measured at 1 hr interval for 4 hrs by rotarod test; assay type: organism-based; conditions: in vivo
# In short: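 Mice trained on the rotarod (5 to 10 rpm), 2 min trials, 3 per day for two days. On day 3, tested before oral dosing and at 1, 2, 3 and 4 h after, recording latency to fall.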
# Mus musculus [12] = experiment: Anti-depressant like activity in Swiss albino mouse assessed as reduction in immobility time at 20 mg/kg, po measured for 5 mins by tail suspension test; assay type: functional, organism-based; in short: as §3
# Mus musculus [13] = experiment: Toxicity in Swiss albino mouse assessed as effect on locomotor activity at 20 mg/kg, po measured at 5 mins interval for 90 mins by open field test; assay type: organism-based; conditions: in vivo
# In short: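 Male Swiss albino mice in an activity chamber, infrared beam-break counting over 24 intervals of 5 min (120 min). Oral dosing after the 6th interval; six animals per group.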
smiles,measurement,setting,value
c1ccc(N2CCN(CCN3CCN(c4ccccn4)CC3)CC2)nc1,Activity,Rattus norvegicus [1],Active
same,Activity,Rattus norvegicus [2],Non-Toxic
same,Activity,Mus musculus [3],16.95%
same,Activity,Rattus norvegicus [4],Non-Toxic
same,Activity,Rattus norvegicus [5],Non-Toxic
same,EC50,DU-145,> 80 µM
same,EC50,PC-3,> 80 µM
same,Activity,Rattus norvegicus [6],44%
same,EC50,LNCaP,12.4 µM
CNCCC(Oc1ccc(C(F)(F)F)cc1)c1ccccc1 (stereo not drawn) [FLUOXETINE],Activity,Mus musculus [3],75.35%
O=[N+]([O-])c1ccc(N2CCN(CCN3CCN(c4ccc(F)cc4)CC3)CC2)cc1,EC50,LNCaP,77.9 µM
CC(C)C(=O)Nc1ccc([N+](=O)[O-])c(C(F)(F)F)c1 [FLUTAMIDE],Activity,Rattus norvegicus [6],58.8%
same,EC50,LNCaP,7 µM
Fc1ccc(N2CCN(CCN3CCN(c4ccc(F)cc4)CC3)CC2)cc1,EC50,LNCaP,71.2 µM
O=[N+]([O-])c1ccc(N2CCN(CCCN3CCN(c4ccc([N+](=O)[O-])cc4C(F)(F)F)CC3)CC2)c(C(F)(F)F)c1,EC50,LNCaP,55.5 µM
Fc1ccc(N2CCN(CCCN3CCN(c4ccc(F)cc4)CC3)CC2)cc1,EC50,LNCaP,49.2 µM
COc1ccccc1N1CCN(CCN2CCN(c3ccccc3OC)CC2)CC1,EC50,LNCaP,40 µM
CCOc1ccccc1OCCN[C@H](C)Cc1ccc(OC)c(S(N)(=O)=O)c1,fold change (FC),[7],1.6
O=[N+]([O-])c1cc(C(F)(F)F)ccc1N1CCN(CCN2CCN(c3ccc(C(F)(F)F)cc3[N+](=O)[O-])CC2)CC1,EC50,LNCaP,63.2 µM
O=[N+]([O-])c1cc(C(F)(F)F)ccc1N1CCN(CCCN2CCN(c3ccc(C(F)(F)F)cc3[N+](=O)[O-])CC2)CC1,Activity,Rattus norvegicus [1],Active
same,Activity,Rattus norvegicus [2],Non-Toxic
same,Activity,Mus musculus [3],25.71%
same,Activity,Rattus norvegicus [4],Non-Toxic
same,Activity,Rattus norvegicus [5],Non-Toxic
same,EC50,DU-145,76.5 µM
same,EC50,PC-3,> 80 µM
same,Activity,Rattus norvegicus [6],51.7%
same,EC50,LNCaP,12.2 µM
same,Activity,[8],Active
CN(C)CCCN1c2ccccc2CCc2ccccc21 [IMIPRAMINE],Activity,Mus musculus [9],Active
same,Activity,Mus musculus [10],40.39%
Fc1ccccc1N1CCN(CCN2CCN(c3ccccc3F)CC2)CC1,EC50,LNCaP,40 µM
COc1ccccc1N1CCN(CCN2CCN(c3ccc(F)cc3)CC2)CC1,EC50,LNCaP,78.7 µM
O=[N+]([O-])c1ccc(N2CCN(CCN3CCN(c4ccc([N+](=O)[O-])cc4)CC3)CC2)cc1,EC50,LNCaP,25.2 µM
Fc1ccc(N2CCN(CCN3CCN(c4ccccc4F)CC3)CC2)cc1,EC50,LNCaP,68 µM
O=[N+]([O-])c1ccc(N2CCN(CCCN3CCN(c4ccc([N+](=O)[O-])cc4)CC3)CC2)cc1,Activity,Rattus norvegicus [1],Active
same,Activity,Rattus norvegicus [2],Non-Toxic
same,Time,Mus musculus [11],120 s
same,Activity,Mus musculus [3],69.74%
same,Activity,Rattus norvegicus [4],Non-Toxic
same,Activity,Mus musculus [12],Active
same,Activity,Mus musculus [13],Non-Toxic
same,Activity,Rattus norvegicus [5],Non-Toxic
same,EC50,DU-145,> 80 µM
same,EC50,PC-3,> 80 µM
same,Activity,Rattus norvegicus [6],29%
same,EC50,LNCaP,11.8 µM
O=[N+]([O-])c1ccc(N2CCN(CCN3CCN(c4ccc([N+](=O)[O-])cc4C(F)(F)F)CC3)CC2)c(C(F)(F)F)c1,EC50,LNCaP,72.2 µM
Fc1ccccc1N1CCN(CCCN2CCN(c3ccccc3F)CC2)CC1,Activity,Rattus norvegicus [1],Active
same,Activity,Rattus norvegicus [2],Non-Toxic
same,Activity,Mus musculus [3],20.86%
same,Activity,Rattus norvegicus [4],Non-Toxic
same,Activity,Rattus norvegicus [5],Non-Toxic
same,EC50,DU-145,> 80 µM
same,EC50,PC-3,> 80 µM
same,Activity,Rattus norvegicus [6],37%
same,EC50,LNCaP,10.4 µM
COc1ccccc1N1CCN(CCN2CCN(c3ccc([N+](=O)[O-])cc3)CC2)CC1,EC50,LNCaP,46.5 µM
